Laboratory results as given in ChEMBL document CHEMBL3259704, “Second generation steroidal 4-aminoquinolines are potent, dual-target inhibitors of the botulinum neurotoxin serotype A metalloprotease and P. falciparum malaria” (J Med Chem, 2014).

Legend:
[1] = target: Botulinum neurotoxin type A (Clostridium botulinum) (UniProt P0DPI0); experiment: Inhibition of Clostridium botulinum recombinant BoNT/A light chain using N-terminal acetylated, C-terminal aminated SNAP-25 (187-203) as substrate at 20 uM by reverse-phase HPLC analysis
Botulinum neurotoxin type A (Clostridium botulinum), sequence (P0DPI0 2-448 limits assumed): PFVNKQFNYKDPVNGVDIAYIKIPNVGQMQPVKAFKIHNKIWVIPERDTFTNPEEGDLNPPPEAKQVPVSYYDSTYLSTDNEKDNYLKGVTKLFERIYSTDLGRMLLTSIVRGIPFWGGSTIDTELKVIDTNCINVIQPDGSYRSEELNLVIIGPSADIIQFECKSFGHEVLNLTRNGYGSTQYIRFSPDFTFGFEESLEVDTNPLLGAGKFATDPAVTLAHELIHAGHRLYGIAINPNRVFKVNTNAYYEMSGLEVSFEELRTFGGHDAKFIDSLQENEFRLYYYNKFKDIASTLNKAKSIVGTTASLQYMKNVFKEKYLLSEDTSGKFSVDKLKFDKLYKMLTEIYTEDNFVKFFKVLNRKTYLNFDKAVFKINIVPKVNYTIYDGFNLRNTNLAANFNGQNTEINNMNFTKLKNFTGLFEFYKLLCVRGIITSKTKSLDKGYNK
Procedure, shortened: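 Recombinant BoNT/A LC with SNAP-25 187–203 peptide substrate in 40 mM HEPES–0.05% Tween, pH 7.3, with 0.5 mg/mL BSA and 50 μM excess Zn, at 37 °C. Quenched with TFA; reverse-phase HPLC product/substrate peak areas give percent inhibition, run in duplicate.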

[2] = target: Botulinum neurotoxin type A (Clostridium botulinum, UniProt P0DPI0); experiment: Inhibition of Clostridium botulinum recombinant BoNT/A light chain using N-terminal acetylated, C-terminal aminated SNAP-25 (187-203) as substrate by reverse-phase HPLC analysis
Botulinum neurotoxin type A, sequence (P0DPI0 2-448 limits assumed): as above
Procedure, shortened: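 Same HPLC LC cleavage assay (pH 7.3 HEPES/Tween, BSA, excess Zn, 37 °C). […] Ki comes from velocity versus substrate at several inhibitor levels, globally fit to a competitive model.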

Plasmodium falciparum [3] = experiment: Antimalarial activity against CQ, MFQ-resistant Plasmodium falciparum TM91C235 clone Southeast asian isolate assessed as inhibition of parasite proliferation by MSF assay; assay type: functional, organism-based
Procedure, shortened: (§1)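 SYBR Green I fluorescence (MSF) microtiter drug-sensitivity assay: malarial DNA content is the measure of in vitro parasite proliferation. Resistance index is the IC90 ratio of the resistant strain to D6.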

HepG2 = experiment: Cytotoxicity against human HepG2 cells assessed as cell viability after 48 hrs by MTT assay; assay type: cell-based; conditions: HepG2, 48 h
[4] = Selectivity index, ratio of IC50 for human HepG2 cells to IC50 for CQ-resistant, MFQ-susceptible Plasmodium falciparum W2 clone Indochina 1 isolate; assay type: toxicity, cell-based; conditions: read-out: Ratio IC50
[5] = Selectivity index, ratio of IC50 for human HepG2 cells to IC50 for CQ, MFQ-susceptible Plasmodium falciparum D6 clone Sierra 1/UNC isolate; assay type: toxicity, cell-based; conditions: read-out: Ratio IC50
[6] = Selectivity index, ratio of IC50 for human HepG2 cells to IC50 for CQ, MFQ-resistant Plasmodium falciparum TM91C235 clone Southeast asian isolate; assay type: toxicity, cell-based; conditions: read-out: Ratio IC50
Plasmodium falciparum [7] = experiment: Antimalarial activity against CQ-resistant, MFQ-susceptible Plasmodium falciparum W2 clone Indochina 1 isolate assessed as inhibition of parasite proliferation by MSF assay; assay type: functional, organism-based; procedure, shortened: as §1
Plasmodium falciparum [8] = experiment: Antimalarial activity against CQ, MFQ-susceptible Plasmodium falciparum D6 clone Sierra 1/UNC isolate assessed as inhibition of parasite proliferation by MSF assay; assay type: functional, organism-based; procedure, shortened: as §1

SMILES	inhibition [1] [%]	IC50 [2] [nM]	Ki [2] [nM]	other results
CC(=O)O[C@H]1C[C@H]2[C@@H]([C@H](OC(C)=O)C[C@@H]3C[C@H](NC(=O)OC(C)(C)C)CC[C@@]32C)[C@@H]2CC[C@H]([C@H](C)CCCNCCCNc3ccnc4cc(Cl)ccc34)[C@@]12C	74.9	3240	–	–
CC(=O)O[C@H]1C[C@H]2[C@@H]([C@H](OC(C)=O)C[C@@H]3C[C@H](NCCCCCCNc4ccnc5cc(Cl)ccc45)CC[C@@]32C)[C@@H]2CC[C@H]([C@H](C)CCCNCCCCNc3ccnc4cc(Cl)ccc34)[C@@]12C	93.7	–	300	–
CC(=O)O[C@H]1C[C@H]2[C@@H]([C@H](OC(C)=O)C[C@@H]3C[C@H](NC(=O)OC(C)(C)C)CC[C@@]32C)[C@@H]2CC[C@H]([C@H](C)CCCN(CCCNc3ccnc4cc(Cl)ccc34)CCC[C@@H](C)[C@H]3CC[C@H]4[C@@H]5[C@H](OC(C)=O)C[C@@H]6C[C@H](NC(=O)OC(C)(C)C)CC[C@]6(C)[C@H]5C[C@H](OC(C)=O)[C@]34C)[C@@]12C	6.42	–	–	IC50 (Plasmodium falciparum [3]): 369 nM; IC50 (HepG2): 35400 nM; selectivity ratio [4]: 96; selectivity ratio [5]: 96; selectivity ratio [6]: 96
CC(=O)O[C@@H]1CC[C@@]2(C)[C@@H](C1)C[C@@H](OC(C)=O)[C@@H]1[C@@H]2C[C@H](OC(C)=O)[C@]2(C)[C@@H]([C@H](C)CCCNCCNc3ccnc4cc(Cl)ccc34)CC[C@@H]12	74	3800	6990	IC90 (Plasmodium falciparum [7]): 32.5 nM; IC90 (Plasmodium falciparum [8]): 34.2 nM; IC90 (Plasmodium falciparum [3]): 77.9 nM
CC(=O)O[C@H]1C[C@H]2[C@@H]([C@H](OC(C)=O)C[C@@H]3C[C@H](NCCCCCCNc4ccnc5cc(Cl)ccc45)CC[C@@]32C)[C@@H]2CC[C@H]([C@H](C)CCCNCCCCCCNc3ccnc4cc(Cl)ccc34)[C@@]12C	95.5	–	285	–
CC(=O)O[C@H]1C[C@H]2[C@@H]([C@H](OC(C)=O)C[C@@H]3C[C@@H](NCCCCCCNc4ccnc5cc(Cl)ccc45)CC[C@@]32C)[C@@H]2CC[C@H]([C@H](C)CCCNCCCCCCNc3ccnc4cc(Cl)ccc34)[C@@]12C	89.6	–	389	–
CC(=O)O[C@H]1C[C@H]2[C@@H]([C@H](OC(C)=O)C[C@@H]3C[C@@H](NCCCCNc4ccnc5cc(Cl)ccc45)CC[C@@]32C)[C@@H]2CC[C@H]([C@H](C)CCCNCCCCNc3ccnc4cc(Cl)ccc34)[C@@]12C	96.7	–	300	–
N=C(N)c1ccc(Oc2ccc(-c3cc4ccc(C(=N)N)cc4[nH]3)cc2)cc1	–	2620	–	–
Clc1ccc2c(NCCNC34CC5CC(CC(C5)C3)C4)ccnc2c1	–	11800	–	–
CC(=O)O[C@H]1C[C@H]2[C@@H]([C@H](OC(C)=O)C[C@@H]3C[C@H](NC(=O)OC(C)(C)C)CC[C@@]32C)[C@@H]2CC[C@H]([C@H](C)CCCN(C)CCCNc3ccnc4cc(Cl)ccc34)[C@@]12C	59.6	6620	–	–
CCN(CC)CCCC(C)Nc1ccnc2cc(Cl)ccc12 (centres undefined) [CHLOROQUINE]	6.51	–	–	IC90 (Plasmodium falciparum [7]): 698 nM; IC90 (Plasmodium falciparum [8]): 16.1 nM; IC90 (Plasmodium falciparum [3]): 373 nM
CC(=O)O[C@H]1C[C@H]2[C@@H]([C@H](OC(C)=O)C[C@@H]3CC(=O)CC[C@@]32C)[C@@H]2CC[C@H]([C@H](C)CCCNCCCCNc3ccnc4cc(Cl)ccc34)[C@@]12C	81.5	–	–	IC50 (Plasmodium falciparum [7]): 175 nM; IC50 (Plasmodium falciparum [3]): 214 nM; IC50 (HepG2): 1230 nM; selectivity ratio [4]: 7; selectivity ratio [5]: 6; selectivity ratio [6]: 6
CC(=O)O[C@H]1C[C@H]2[C@@H]([C@H](OC(C)=O)C[C@@H]3C[C@@H](NCCCCCCNc4ccnc5cc(Cl)ccc45)CC[C@@]32C)[C@@H]2CC[C@H]([C@H](C)CCCNCCCCNc3ccnc4cc(Cl)ccc34)[C@@]12C	95.4	–	103	–
